For data set [1], the target named is T1, Xanthine dehydrogenase/oxidase (Homo sapiens, UniProt P47989). Description: Inhibition of xanthine oxidase (unknown origin) assessed as conversion of xanthine to uric acid under anaerobic condition at 5 X 10^-4 M after 1 hr. The following applies: 500 µM. The essentials:
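Reduced-form incubation: xanthine oxidase (50 µL of 1.2 µM), 1.0 mL of a 5 × 10⁻⁴ M compound solution and EDTA in pH 7.4 Tris were purged with N₂. Xanthine was added to reduce the enzyme, and the sealed tube was held 1 h at 25 °C (compound:enzyme 8.3 × 10³). The tube was then opened to air, xanthine added, and the 295 nm initial rate compared with controls.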

Data set [2] concerns the target T1, Xanthine dehydrogenase/oxidase. Kind of data set: Inhibition of xanthine oxidase (unknown origin) assessed as conversion of xanthine to uric acid under aerobic condition at 0.5 mM after 1 hr. As to conditions: 500 µM. In short, it runs like this: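 Oxidized-form incubation: xanthine oxidase (50 µL of 1.2 µM) was incubated aerobically for 1.0 h with 1.0 mL of a 5 × 10⁻⁴ M compound solution and EDTA in Tris-HCl buffer, total 2.75 mL. Xanthine was then added, and the initial rate of uric acid formation was read at 295 nm against controls without compound.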

For data set [3], the species on record is Oryctolagus cuniculus. Kind of data set: Inhibition of rabbit liver guanase using guanine as substrate at 0.4 mM. The essentials: (§1)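 Rabbit liver guanase assay in 1.0 mL pH 7.4 0.05 M Tris-HCl with 13.3 µM guanine, started by adding enzyme. Guanine disappearance was followed at 248 nm and compared with a reaction run without inhibitor.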
For data set [4], the species on record is Oryctolagus cuniculus. Kind of data set: Inhibition of rabbit liver guanase using guanine as substrate compound treated at 46 times substrate concentration. The essentials: as §1
Data set [5] is described as follows: Noncompetitive inhibition of rabbit liver guanase using guanine as substrate by Dixon plot analysis. The arrangement: species or system Oryctolagus cuniculus. The essentials:
(§2)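 Kinetics used rabbit liver guanase in pH 7.4 0.05 M Tris-HCl, with guanine at 20, 10, 6.4 and 4.8 µM and four inhibitor concentrations, read at 248 nm. Lineweaver–Burk (1/V vs 1/[S]) and Dixon (1/V vs [I]) plots were drawn. Ki was taken from the Dixon x-intercept ([…]).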

For data set [6], the species on record is Oryctolagus cuniculus. Description: Inhibition of rabbit liver guanase using 13.3 uM guanine as substrate assessed as ([I]/[S])50. In short, it runs like this:
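Rabbit liver guanase in 1.0 mL pH 7.4 0.05 M Tris-HCl with 13.3 µM guanine and varying inhibitor, started by adding enzyme. Guanine loss read at 248 nm. V0/Vi was plotted against [I], and I50 was taken where V0/Vi = 2, then expressed relative to the substrate level. Values were reproducible within ±20%.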

Data set [7] is filed under the species Oryctolagus cuniculus. Description: Noncompetitive inhibition of rabbit liver guanase using guanine as substrate by Lineweaver-Burk plot analysis. The essentials:
as §2

Data set [8] in a line: Dissociation constant, pKa of the compound by titrimetric analysis. The class given is physicochemical.
The species named for data set [9] is Oryctolagus cuniculus. Description: Inhibition of rabbit liver guanase using guanine as substrate compound treated at 28 times substrate concentration. In short, it runs like this:
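Rabbit liver guanase, diluted from a 10 mg protein/mL stock, run at pH 7.4 in 0.05 M Tris-HCl with 13.3 µM guanine as substrate. Inhibitor was added at varying amounts, at least 28 times the substrate concentration. The enzyme was added last to start the reaction. Guanine loss was followed at 248 nm, and velocities were compared with the uninhibited control.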

For data set [10], the species on record is Oryctolagus cuniculus. Description: Inhibition of rabbit liver guanase using guanine as substrate compound treated at 32 times substrate concentration. In short, it runs like this:
as §1

This note sets out measurements from ChEMBL document CHEMBL3244386, “Synthesis of fused [1,2,6]thiadiazine 1,1-dioxides as potential transition-state analogue inhibitors of xanthine oxidase and guanase” (J Med Chem, 1979).

Calls of active or inactive are those of the source. The rule behind the calls is not given here.

T1 sequence (P47989 whole entry): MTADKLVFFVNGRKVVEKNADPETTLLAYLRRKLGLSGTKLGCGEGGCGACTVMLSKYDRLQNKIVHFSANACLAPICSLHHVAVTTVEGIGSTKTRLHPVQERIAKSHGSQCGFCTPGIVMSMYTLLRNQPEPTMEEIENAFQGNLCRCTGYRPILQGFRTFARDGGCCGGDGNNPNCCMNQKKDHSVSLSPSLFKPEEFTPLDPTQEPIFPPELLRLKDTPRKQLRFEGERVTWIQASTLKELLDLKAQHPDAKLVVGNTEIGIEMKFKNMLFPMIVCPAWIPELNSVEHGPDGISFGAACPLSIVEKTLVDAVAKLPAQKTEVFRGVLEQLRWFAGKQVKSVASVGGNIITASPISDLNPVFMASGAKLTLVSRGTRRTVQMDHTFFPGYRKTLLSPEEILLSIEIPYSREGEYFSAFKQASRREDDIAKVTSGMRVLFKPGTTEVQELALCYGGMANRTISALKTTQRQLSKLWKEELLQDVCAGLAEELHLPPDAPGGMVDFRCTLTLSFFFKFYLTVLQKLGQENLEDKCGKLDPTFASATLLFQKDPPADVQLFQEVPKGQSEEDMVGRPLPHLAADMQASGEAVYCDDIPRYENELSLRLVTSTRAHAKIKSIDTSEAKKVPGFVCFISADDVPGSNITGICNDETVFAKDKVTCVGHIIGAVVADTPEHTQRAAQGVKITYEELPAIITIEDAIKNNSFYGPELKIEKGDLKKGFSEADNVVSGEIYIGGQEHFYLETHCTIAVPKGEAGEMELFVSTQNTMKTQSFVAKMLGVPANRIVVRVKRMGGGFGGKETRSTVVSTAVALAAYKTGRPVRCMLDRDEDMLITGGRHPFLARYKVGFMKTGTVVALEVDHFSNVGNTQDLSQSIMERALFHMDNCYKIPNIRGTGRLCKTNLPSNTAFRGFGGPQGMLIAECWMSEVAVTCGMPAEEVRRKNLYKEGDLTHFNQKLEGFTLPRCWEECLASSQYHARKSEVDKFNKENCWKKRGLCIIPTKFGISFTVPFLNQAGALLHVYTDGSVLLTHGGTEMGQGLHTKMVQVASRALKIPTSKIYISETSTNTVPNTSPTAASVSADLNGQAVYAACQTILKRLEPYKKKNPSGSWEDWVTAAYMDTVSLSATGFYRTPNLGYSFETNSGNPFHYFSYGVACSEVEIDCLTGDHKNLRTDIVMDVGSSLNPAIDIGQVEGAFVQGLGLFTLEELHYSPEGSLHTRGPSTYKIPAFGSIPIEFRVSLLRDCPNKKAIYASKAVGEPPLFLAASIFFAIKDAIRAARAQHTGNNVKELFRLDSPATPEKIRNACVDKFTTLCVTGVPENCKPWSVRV

For the compound `NC1=NS(=O)(=O)Nc2nc[nH]c21`, the “inhibition (INH)” value in data set [1] and in data set [2] was “Not Active” throughout.

Regarding `O=c1[nH]cnc2nsnc12`, the inhibition result in the data set listed under Oryctolagus cuniculus [3] was “inactive”.

On to `NC1=NS(=O)(=O)Nc2[nH]cnc21`, for which the inhibition entry in the data set filed under Oryctolagus cuniculus [4] is “inactive”.

For the compound `NC1=NS(=O)(=O)Nc2nsnc21`, in [5], the Ki is 190 µM. Also, the Ratio in the data set listed under Oryctolagus cuniculus [6] is 11. The “inhibition (INH)” value in [1] and in data set [2] was “Not Active” throughout. Moreover, the inhibition result in the data set listed under Oryctolagus cuniculus [7] is “Active”. In data set [8], this compound showed a pKa of 3.2.

As for `O=C1NS(=O)(=O)Nc2nc[nH]c21`, the inhibition entry in the data set filed under Oryctolagus cuniculus [9] was “inactive”. In addition, the “inhibition (INH)” value in data set [1] and in data set [2] was “Not Active” throughout.

As for `NC1=NS(=O)(=O)Nc2[nH]ncc21`, the “inhibition (INH)” value in data set [1] and in data set [2] was “Not Active” each time. Also, the pKa in data set [8] came to 4.1. The inhibition entry in the data set listed under Oryctolagus cuniculus [10] is “inactive”.

Consider `O=C1NS(=O)(=O)Nc2[nH]ncc21`, for which, in data set [5], the Ki is 250 µM. In addition, in the data set listed under Oryctolagus cuniculus [6], the Ratio came to 15. Further, the “inhibition (INH)” value in [1] and in [2] was “Not Active” each time. For the same compound, in the data set filed under Oryctolagus cuniculus [7], the inhibition entry was “Active”. The compound further displayed a pKa in data set [8] of 6.5.
